Results on one compound are retold here after ChEMBL document CHEMBL2021876, “New pyridobenzoxazepine derivatives derived from 5-(4-methylpiperazin-1-yl)-8-chloro-pyrido[2,3-b][1,5]benzoxazepine (JL13): chemical synthesis and pharmacological evaluation” (J Med Chem, 2012).

Molecules are shown by their SMILES.

The target in experiment [1] is D(2) dopamine receptor (Rattus norvegicus) (UniProt P61169). The experiment is described as follows: In vivo displacement of [3H]Nemonapride from dopamine D2 receptor in Sprague-Dawley rat medial-prefrontal cortex at 13.75 mg/kg, ip qd for 28 days by autoradiography relative to control. Set-up: dose 13.75 mg/kg. It is filed as functional, organism-based. The method, boiled down:
(§1)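 Male Sprague-Dawley rats, N = 8/group, daily ip dosing for 28 days with vehicle controls; cryostat sections (10 μm) preincubated 1 h RT. Incubation 1 h RT in 50 mM Tris-HCl pH 7.4, 120 mM NaCl, 5 mM KCl, 2 mM CaCl2, 1 mM MgCl2 with 1 nM [3H]nemonapride, 0.5 μM DTG, 0.1 μM pindolol. Nonspecific: 10 μM S(−)-sulpiride. Values fmol/mg tissue, % of control.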
(In general: Displacement assays read how much labelled ligand stays bound in the presence of the test substance.)

In experiment [2] the test system is Caudate-putamen. The experiment is described as follows: In vivo displacement of [3H]SCH-23390 from dopamine D1 receptor in Sprague-Dawley rat lateral part of caudate putamen at 13.75 mg/kg, ip qd for 28 days by autoradiography relative to control. It is filed as functional. Particulars: route intraperitoneal. The method in brief:
(§2)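 Forebrain sections from male Sprague-Dawley rats (N = 8/group) after 28 days of daily ip injections versus vehicle. Incubation 1 h RT in 50 mM Tris-HCl pH 7.4, 120 mM NaCl, 5 mM KCl, 2 mM CaCl2, 1 mM MgCl2 with 1 nM [3H]SCH-23390 and 100 nM ketanserin. Nonspecific: 1 μM cis-flupenthixol. Saturating conditions; fmol/mg tissue, % of control.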

Experiment [3] addresses D(2) dopamine receptor (Rattus norvegicus) (UniProt P61169). The experiment is described as follows: In vivo displacement of [3H]Nemonapride from dopamine D2 receptor in Sprague-Dawley rat nucleus accumbens at 13.75 mg/kg, ip qd for 28 days by autoradiography relative to control. Format: functional, organism-based. Set-up: dose 13.75 mg/kg. The method, boiled down:
as §1

A short description of experiment [4]: In vivo displacement of [3H]SCH-23390 from dopamine D1 receptor in Sprague-Dawley rat entorhinal cortex at 13.75 mg/kg, ip qd for 28 days by autoradiography relative to control. Format: functional. Particulars: route intraperitoneal. The method, boiled down:
as §2

Experiment [5] can be described thus: In vivo displacement of [3H]Ketanserin from 5HT2A receptor in Sprague-Dawley rat entorhinal cortex at 13.75 mg/kg, ip qd for 28 days by autoradiography relative to control. It is filed as functional. Particulars: route intraperitoneal. The method in brief:
(§3)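 Rats (male Sprague-Dawley, N = 8/group) given daily ip injections for 28 days versus vehicle. Brain sections preincubated 1 h RT in 50 mM Tris-HCl pH 7.7, then 1 h RT with 3.0 nM [3H]ketanserin plus 1 μM prazosin and 100 nM tetrabenazine. Nonspecific: 1 μM methysergide. Washes 2 × 30 min ice-cold. Readout fmol/mg tissue as % of control, mean ± SEM.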

The target of experiment [6] is 5-hydroxytryptamine receptor 2A (Homo sapiens, UniProt P28223). The experiment is described as follows: Displacement of [3H]ketanserin from human recombinant 5HT2A receptor expressed in CHO cells after 60 mins by liquid scintillation counting. It is filed as cell-based.
Sequence of 5-hydroxytryptamine receptor 2A (P28223 whole entry): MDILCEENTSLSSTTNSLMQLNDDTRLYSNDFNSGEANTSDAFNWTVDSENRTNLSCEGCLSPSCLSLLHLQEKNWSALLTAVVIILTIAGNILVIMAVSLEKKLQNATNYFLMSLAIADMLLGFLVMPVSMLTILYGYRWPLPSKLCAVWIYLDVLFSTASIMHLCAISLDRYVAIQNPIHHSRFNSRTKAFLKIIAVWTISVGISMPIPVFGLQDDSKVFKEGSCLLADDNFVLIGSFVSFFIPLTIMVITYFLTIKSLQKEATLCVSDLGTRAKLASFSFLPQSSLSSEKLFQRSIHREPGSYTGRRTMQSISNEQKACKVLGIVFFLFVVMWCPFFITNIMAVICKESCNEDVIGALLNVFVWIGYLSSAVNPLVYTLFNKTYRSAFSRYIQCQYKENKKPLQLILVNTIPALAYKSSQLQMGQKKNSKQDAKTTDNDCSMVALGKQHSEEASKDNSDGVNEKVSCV
Experiment [7] concerns Hippocampus. The experiment is described as follows: In vivo displacement of [3H]8-OH-DPAT from 5HT1A receptor in Sprague-Dawley rat hippocampus CA3 region at 13.75 mg/kg, ip qd for 28 days by autoradiography relative to control. Format: functional. The settings on record: route intraperitoneal. The method in brief: (§4)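 Male Sprague-Dawley rats (200−225 g, N = 8/group) dosed ip once daily for 28 days, vehicle controls, decapitated; 10 μm frozen coronal sections. Preincubation 1 h RT in 50 mM Tris-HCl pH 7.6, 0.1% ascorbic acid, 4 mM CaCl2, 10 μM pargyline; then 1 h RT with 2.0 nM [3H]8-OH-DPAT. Nonspecific: 1 μM 5-HT. Saturating conditions; binding in fmol/mg tissue, % of control, mean ± SEM.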

Experiment [8] can be described thus: In vivo displacement of [3H]SCH-23390 from dopamine D1 receptor in Sprague-Dawley rat dorsolateral frontal cortex at 13.75 mg/kg, ip qd for 28 days by autoradiography relative to control. Format: functional. The settings on record: route intraperitoneal. The method in brief: as §2
The target in experiment [9] is T1, 5-hydroxytryptamine receptor 1A (Homo sapiens, UniProt P08908).
T1 sequence (P08908 whole entry): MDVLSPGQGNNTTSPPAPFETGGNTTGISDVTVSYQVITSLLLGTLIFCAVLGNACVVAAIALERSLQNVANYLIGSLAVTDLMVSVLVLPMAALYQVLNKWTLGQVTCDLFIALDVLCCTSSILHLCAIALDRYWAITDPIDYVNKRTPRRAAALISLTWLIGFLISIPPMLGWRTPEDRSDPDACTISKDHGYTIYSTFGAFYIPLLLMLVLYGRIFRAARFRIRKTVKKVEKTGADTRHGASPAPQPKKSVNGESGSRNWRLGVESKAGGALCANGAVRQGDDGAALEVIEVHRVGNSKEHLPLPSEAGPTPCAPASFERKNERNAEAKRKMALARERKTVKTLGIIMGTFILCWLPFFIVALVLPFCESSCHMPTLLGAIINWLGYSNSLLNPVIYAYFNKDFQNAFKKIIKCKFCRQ
The experiment is described as follows: Displacement of [3H]8-OH-DPAT from human recombinant 5HT1A receptor expressed in CHO cells after 60 mins by liquid scintillation counting. It is filed as cell-based.

The test system of experiment [10] is Caudate-putamen. The experiment is described as follows: In vivo displacement of [3H]Nemonapride from dopamine D4 receptor in Sprague-Dawley rat medial part of caudate putamen at 13.75 mg/kg, ip qd for 28 days by autoradiography relative to control. It is filed as functional. The settings on record: route intraperitoneal.
For experiment [11], the target named is T2, D(4) dopamine receptor (Homo sapiens) (UniProt P21917).
T2 sequence (whole entry): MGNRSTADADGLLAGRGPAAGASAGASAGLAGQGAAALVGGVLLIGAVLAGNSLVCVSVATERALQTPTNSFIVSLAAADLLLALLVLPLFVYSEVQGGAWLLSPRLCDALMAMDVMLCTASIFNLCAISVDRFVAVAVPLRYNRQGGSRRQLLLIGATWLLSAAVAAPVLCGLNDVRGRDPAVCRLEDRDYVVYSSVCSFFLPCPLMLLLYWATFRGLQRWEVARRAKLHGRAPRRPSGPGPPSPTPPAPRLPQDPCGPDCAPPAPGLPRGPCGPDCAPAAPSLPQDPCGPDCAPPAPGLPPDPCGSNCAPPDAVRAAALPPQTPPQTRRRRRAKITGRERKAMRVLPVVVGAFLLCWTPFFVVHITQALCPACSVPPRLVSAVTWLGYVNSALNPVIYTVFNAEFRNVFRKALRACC
The experiment is described as follows: Displacement of [3H]-YM09151-2 from human cloned dopamine D4 receptor expressed in insect Sf9 cells at 10^-6 M after 60 mins by liquid scintillation counting.

Experiment [12] is described as follows: In vivo displacement of [3H]Ketanserin from 5HT2A receptor in Sprague-Dawley rat nucleus accumbens at 13.75 mg/kg, ip qd for 28 days by autoradiography relative to control. It is filed as functional. The settings on record: route intraperitoneal. The method in brief: as §3
In experiment [13] the test system is Caudate-putamen. The experiment is described as follows: In vivo displacement of [3H]Ketanserin from 5HT2A receptor in Sprague-Dawley rat medial part of caudate putamen at 13.75 mg/kg, ip qd for 28 days by autoradiography relative to control. Format: functional. Particulars: route intraperitoneal. The method in brief: as §3
Experiment [14] deals with Hippocampus. The experiment is described as follows: In vivo displacement of [3H]8-OH-DPAT from 5HT1A receptor in Sprague-Dawley rat hippocampus CA1 region at 13.75 mg/kg, ip qd for 28 days by autoradiography relative to control. It is filed as functional. The settings on record: route intraperitoneal. The method in brief:
as §4

Experiment [15] is described as follows: In vivo displacement of [3H]Nemonapride from dopamine D4 receptor in Sprague-Dawley rat nucleus accumbens at 13.75 mg/kg, ip qd for 28 days by autoradiography relative to control. It is filed as functional. The settings on record: route intraperitoneal.

Sequence of D(2) dopamine receptor (Rattus norvegicus) (P61169 whole entry): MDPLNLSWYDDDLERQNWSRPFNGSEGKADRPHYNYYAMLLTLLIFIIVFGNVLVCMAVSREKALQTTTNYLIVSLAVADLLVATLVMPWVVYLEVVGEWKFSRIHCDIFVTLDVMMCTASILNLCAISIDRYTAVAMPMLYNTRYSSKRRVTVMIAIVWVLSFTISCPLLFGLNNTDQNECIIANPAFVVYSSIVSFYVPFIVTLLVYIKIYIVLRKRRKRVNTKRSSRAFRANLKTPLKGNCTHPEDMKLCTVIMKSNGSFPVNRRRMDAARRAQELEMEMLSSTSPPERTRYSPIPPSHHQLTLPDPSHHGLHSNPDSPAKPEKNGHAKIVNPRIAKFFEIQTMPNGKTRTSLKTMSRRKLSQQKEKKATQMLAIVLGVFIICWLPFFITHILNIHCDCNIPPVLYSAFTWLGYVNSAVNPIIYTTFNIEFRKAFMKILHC

In the case of `Clc1ccc2c(c1)N=C(N1CCNCC1)c1cccnc1O2`, the figures for the inhibition in [1], in experiment [3] and in [11] were 141%, 140% and 28%, respectively. Further, the inhibition in vivo at 13.75 mg/kg in the experiment on Caudate-putamen [2] came to 132%; in experiment [4], 96%; in experiment [5], 90%; in the experiment with Hippocampus [7], 105%; in experiment [8], 95%; in the experiment on Caudate-putamen [10], 166%. For the same compound, the inhibition in vivo at 13.75 mg/kg came to 98% in experiment [12], 87% with Caudate-putamen [13], 95% with Hippocampus [14] and 178% in [15]. Besides, the inhibition constant Ki in [6] stood at 131 nM; in experiment [9] it was 375 nM.

A word on the inhibition: it is the change of the read-out against control, counted positive when it falls. The term inhibition in vivo denotes the change of the read-out against control, counted positive when it falls. As usually defined, the Ki is a measure of affinity in units of concentration, obtained from inhibition or displacement.
